Drawing on ChEMBL document CHEMBL1134324, “Chemosensitization of a multidrug-resistant Leishmania tropica line by new sesquiterpenes from Maytenus magellanica and Maytenus chubutensis” (J Med Chem, 2001), this text covers inhibition for 14 molecules.

What all share (type): functional
The subject of experiment [1] is Leishmania tropica. Briefly: Growth inhibition of MDR (DNM-R150) L. Tropica line at 15 uM concentration. In short, it runs like this: (§1)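 Daunomycin-resistant (DNM-R150) promastigotes, log phase, 3 × 10⁵ cells per well, co-exposed to 150 μM DNM plus sesquiterpene (DMSO stock diluted in medium; final DMSO ≤0.3%). Incubated 72 h at 28 °C in RPMI 1640-modified medium with 20% heat-inactivated FBS. MTT added for 4 h, formazan dissolved in 20% SDS, A540 read. %GI calculated relative to control cells given the same DNM without modulator.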

The subject of experiment [2] is Leishmania tropica. The experiment in a line: Growth inhibition of MDR (DNM-R150) L. Tropica line at 30 uM concentration. In short, it runs like this: as §1
Experiment [3] concerns Leishmania tropica. Briefly: Growth inhibition of MDR (DNM-R150) L. Tropica line at 7.5 uM concentration. A digest of the protocol:
as §1

Experiment [4] has as its system Leishmania tropica. The experiment in a line: Growth inhibition of wild type L. Tropica parasite at 15 uM concentration. A digest of the protocol:
(§2)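 Intrinsic toxicity assay on wild-type LRC clone promastigotes, log phase, 3 × 10⁵ cells per well, exposed to sesquiterpene without DNM (DMSO stock diluted in medium; final DMSO ≤0.3%). Incubated 72 h at 28 °C in RPMI 1640-modified medium with 20% FBS. Viability read by MTT (4 h, SDS solubilization, 540 nm). Survival is absorbance ratio to untreated control, expressed as %GI.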

Experiment [5] deals with Leishmania tropica. Briefly: Growth inhibition of wild type L. Tropica parasite at 30 uM concentration. In short, it runs like this:
as §2

Experiment [6] relates to Leishmania tropica. The experiment in a line: Growth inhibition of wild type L. Tropica parasite at 7.5 uM concentration. In short, it runs like this:
as §2

For `CC(=O)OC[C@]12[C@@H](OC(=O)c3ccccc3)CC3[C@@H](OC(=O)c4ccccc4)C1(OC3(C)C)[C@H](C)C[C@@H](OC(=O)c1cccnc1)[C@@H]2OC(C)=O` (some centres undefined), the inhibition – broadly, the share of the control response that was lost under treatment – is 87.9% in the experiment on Leishmania tropica [1]; 93.7% in the experiment on Leishmania tropica [2]; 83.7% in the experiment with Leishmania tropica [3]; 27.5% in the experiment on Leishmania tropica [4]; 35% in the experiment with Leishmania tropica [5]; 11.5% in the experiment with Leishmania tropica [6].
Turning to `CC(=O)O[C@@H]1[C@H](OC(=O)c2cccnc2)[C@@]2(C)[C@@H](OC(=O)c3ccccc3)[C@@H](OC(C)=O)C3CC2(OC3(C)C)[C@@](C)(O)[C@H]1OC(=O)c1ccccc1` (some centres undefined), the inhibition in the experiment on Leishmania tropica [1] stood at 44%; with Leishmania tropica [2] it was 69.7%; in the experiment with Leishmania tropica [3], 21.4%; with Leishmania tropica [4], 12.9%; in the experiment with Leishmania tropica [5] it was 19.7%; in the experiment with Leishmania tropica [6], 0%.
As for `CC(=O)O[C@@H]1[C@H](OC(=O)c2ccccc2)[C@@]2(C)[C@@H](OC(=O)/C=C/c3ccccc3)C[C@H]3[C@@H](OC(C)=O)[C@]2(OC3(C)C)[C@@](C)(O)[C@H]1OC(=O)c1cccnc1`, the inhibition was determined as 13.5% with Leishmania tropica [1]; 45% in the experiment on Leishmania tropica [2]; 7.3% with Leishmania tropica [3]; 1.5% with Leishmania tropica [4]; 1.9% in the experiment with Leishmania tropica [5]; 1.5% in the experiment on Leishmania tropica [6].
Consider `CC(=O)O[C@H]1C[C@](C)(O)C23CC(C[C@H](OC(=O)c4ccccc4)[C@]2(C)[C@H]1OC(=O)c1ccccc1)C(C)(C)O3` (some centres undefined), for which the inhibition in the experiment on Leishmania tropica [1] is 89.7%; in the experiment on Leishmania tropica [2], 94%; in the experiment on Leishmania tropica [3], 82%; in the experiment with Leishmania tropica [4], 4.1%; with Leishmania tropica [5], 13.3%; with Leishmania tropica [6], 5.3%.
Take `CC(=O)O[C@@H]1[C@H](OC(=O)c2ccccc2)[C@@]2(C)[C@@H](OC(=O)c3ccccc3)[C@@H](OC(C)=O)C3CC2(OC3(C)C)[C@@](C)(O)[C@H]1OC(C)=O` (some centres undefined): the inhibition in the experiment with Leishmania tropica [1] is 65%; with Leishmania tropica [2], 90%; in the experiment with Leishmania tropica [3], 39%; with Leishmania tropica [4], 14.4%; in the experiment on Leishmania tropica [5] it was 23%; with Leishmania tropica [6] it was 1.7%.
As for `CC(=O)O[C@@H]1C2[C@H](OC(C)=O)[C@H](OC(=O)c3ccccc3)[C@]3(C)[C@@H](OC(=O)c4ccccc4)[C@H](OC(=O)c4cccnc4)C[C@@H](C)C13OC2(C)C` (some centres undefined), the inhibition with Leishmania tropica [1] is 79.3%; with Leishmania tropica [2], 94.5%; in the experiment with Leishmania tropica [3], 42.2%; with Leishmania tropica [4], 13%; in the experiment on Leishmania tropica [5] it was 13.3%; in the experiment with Leishmania tropica [6], 1.7%.
Regarding `CC(=O)O[C@@H]1[C@H](OC(=O)c2ccccc2)[C@@]2(C)[C@@H](OC(=O)c3ccccc3)[C@@H](OC(=O)c3ccccc3)C3CC2(OC3(C)C)[C@@](C)(O)[C@H]1OC(C)=O` (some centres undefined), the inhibition in the experiment on Leishmania tropica [1] came to 79%; in the experiment with Leishmania tropica [2] it was 93%; in the experiment with Leishmania tropica [3] it was 48.7%; with Leishmania tropica [4] it was 15.8%; in the experiment on Leishmania tropica [5], 20.5%; with Leishmania tropica [6], 0.5%.
As for `CC(=O)O[C@@H]1[C@H](OC(=O)c2ccccc2)[C@@]2(C)[C@@H](OC(=O)c3ccccc3)CC3[C@@H](OC(C)=O)C2(OC3(C)C)[C@@](C)(O)[C@H]1OC(=O)c1cccnc1` (some centres undefined), the inhibition in the experiment with Leishmania tropica [1] was determined as 30.7%; in the experiment on Leishmania tropica [2], 69.5%; in the experiment with Leishmania tropica [3], 10%; in the experiment with Leishmania tropica [4], 0.7%; with Leishmania tropica [5] it was 3.7%; with Leishmania tropica [6] it was 2.2%.
In the case of `CC(=O)O[C@@H]1[C@H](OC(=O)/C=C/c2ccccc2)[C@@]2(C)[C@@H](OC(=O)c3ccccc3)CC3CC2(OC3(C)C)[C@@](C)(O)[C@H]1OC(=O)c1cccnc1` (some centres undefined), the inhibition is 90.3% in the experiment on Leishmania tropica [1]; 94.7% in the experiment with Leishmania tropica [2]; 82% in the experiment with Leishmania tropica [3]; 3.7% in the experiment on Leishmania tropica [4]; 7.5% in the experiment on Leishmania tropica [5]; 2.5% with Leishmania tropica [6].
As to `CC(=O)O[C@H]1C[C@](C)(O)C23CC(C[C@H](OC(=O)/C=C/c4ccccc4)[C@]2(C)[C@H]1OC(=O)c1ccccc1)C(C)(C)O3` (some centres undefined), the inhibition with Leishmania tropica [1] is 92.8%; with Leishmania tropica [2] it was 94.3%; with Leishmania tropica [3] it was 88.2%; in the experiment with Leishmania tropica [4] it was 7.3%; in the experiment on Leishmania tropica [5], 7.5%; in the experiment on Leishmania tropica [6], 0%.
Take `CC(=O)O[C@@H]1C2[C@H](OC(C)=O)[C@H](OC(=O)c3ccccc3)[C@]3(C)[C@@H](OC(=O)c4ccccc4)[C@H](OC(=O)c4ccccc4)C[C@](C)(O)C13OC2(C)C` (some centres undefined): the inhibition was determined as 82.2% in the experiment on Leishmania tropica [1]; 92% in the experiment with Leishmania tropica [2]; 60.3% with Leishmania tropica [3]; 19.7% with Leishmania tropica [4]; 16.2% with Leishmania tropica [5]; 9.7% in the experiment with Leishmania tropica [6].
Turning to `CC(=O)O[C@@H]1[C@H](OC(=O)c2cccnc2)[C@@]2(C)[C@@H](OC(=O)c3ccccc3)[C@@H](OC(=O)c3ccccc3)C3CC2(OC3(C)C)[C@@](C)(O)[C@H]1OC(C)=O` (some centres undefined), the inhibition in the experiment with Leishmania tropica [1] is 54%; with Leishmania tropica [2], 89%; with Leishmania tropica [3] it was 23.9%; in the experiment on Leishmania tropica [4] it was 6%; in the experiment with Leishmania tropica [5], 11%; in the experiment with Leishmania tropica [6], 0.5%.
With `CC(=O)OC[C@]12[C@@H](OC(=O)c3ccccc3)CC3[C@@H](OC(=O)c4ccccc4)C1(OC3(C)C)[C@@](C)(O)C[C@@H](OC(=O)c1cccnc1)[C@@H]2OC(C)=O` (some centres undefined), the inhibition in the experiment with Leishmania tropica [1] stood at 91.3%; in the experiment with Leishmania tropica [2] it was 94.8%; in the experiment on Leishmania tropica [3], 80.7%; with Leishmania tropica [4] it was 25.8%; in the experiment with Leishmania tropica [5] it was 45%; in the experiment with Leishmania tropica [6], 8.2%.
`CC(=O)O[C@H]1[C@H](O)[C@@H](C)C23OC(C)(C)C(C[C@H](OC(=O)c4ccccc4)[C@]2(C)[C@H]1OC(=O)c1ccccc1)[C@H]3OC(C)=O` (some centres undefined): the inhibition in the experiment with Leishmania tropica [1] was 54%; in the experiment on Leishmania tropica [2], 77.5%; in the experiment with Leishmania tropica [3], 32%; in the experiment on Leishmania tropica [4] it was 3.5%; in the experiment with Leishmania tropica [5], 11.7%; in the experiment on Leishmania tropica [6] it was 0%.
